Measurements reported in ChEMBL document CHEMBL3808330, “Peroxide Natural Products from Plakortis zyggompha and the Sponge Association Plakortis halichondrioides-Xestospongia deweerdtae: Antifungal Activity against Cryptococcus gattii” (J Nat Prod, 2016).
Converted amounts (≈) assume the structure as drawn.

Tests used:
Candida albicans = experiment: Antifungal activity against Candida albicans ATCC 14503 after 48 hrs by microbroth dilution method; format: functional; details: ATCC 14503, 48 h
How it was run: (§1)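 Microbroth dilution per CLSI protocol in antibiotic medium 3; growth read as optical density at 590 nm in microplate wells; MIC90 reported. C. albicans ATCC 14503; C. krusei patient isolate from UC Davis clinical microbiology; C. gattii and C. grubii strains gifted from UC Davis.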

[1] = system: Cryptococcus gattii species complex; experiment: Antifungal activity against Cryptococcus gattii after 48 hrs by microbroth dilution method; format: functional, Cryptococcus bacillisporus; how it was run: as §1
Cryptococcus neoformans = experiment: Antifungal activity against Cryptococcus grubii after 48 hrs by microbroth dilution method; format: functional; how it was run: as §1
Pichia kudriavzevii = experiment: Antifungal activity against fluconazole-resistant Candida krusei after 48 hrs by microbroth dilution method; format: functional; how it was run: as §1
[2] = Drug degradation in presence of 3-tert-butyl-4-hydroxy-5-methylphenyl sulfide at -20 degC after 12 hrs by 1H-NMR spectroscopic method; format: physicochemical
[3] = Drug degradation in presence of 3-tert-butyl-4-hydroxy-5-methylphenyl sulfide at -20 degC after 48 hrs by 1H-NMR spectroscopic method; format: physicochemical
[4] = Stability assessed as drug degradation under ambient conditions by 1H-NMR spectroscopic method; format: physicochemical

SMILES	MIC90 (Candida albicans)	MIC90 [1]	MIC90 (Cryptococcus neoformans)	MIC90 (Pichia kudriavzevii)	Stability [2]	Stability [3]	Stability [4]
CCCCC[C@]1(CC)C[C@H](CC)[C@@H]([C@H](O)C(=O)O)O1	> 100 µM	> 100 µM					
CCCCC[C@]1(CC)C[C@H](CC)[C@H](CC(=O)O)OO1	27 µM (≈ 7.35 µg/mL)	36 µM (≈ 9.81 µg/mL)	26 µM (≈ 7.08 µg/mL)	10 µM (≈ 2.72 µg/mL)			
CC(=C\Cc1ccccc1)/C=C(\C)C[C@@H](C)C[C@@]1(C)C[C@@](C)(/C=C/C(=O)O)OO1	> 100 µM	> 100 µM			Stable	Unstable	Unstable
CCCCCC[C@]1(CC)C[C@H](CC)[C@H](CC(=O)O)OO1	22 µM (≈ 6.3 µg/mL)	9.6 µM (≈ 2.75 µg/mL)	6 µM (≈ 1.72 µg/mL)	4.3 µM (≈ 1.23 µg/mL)			
C/C(=C\C=C\Cc1ccccc1)C[C@@H](C)C[C@@]1(C)C[C@@](C)(/C=C/C(=O)O)OO1	> 100 µM	> 100 µM			Stable	Unstable	Unstable
C[C@H](CCCCCCCCCc1ccccc1)C[C@]1(C)C[C@H](C)[C@H](CC(=O)O)OO1	13 µM (≈ 5.44 µg/mL)	2.4 µM (≈ 1 µg/mL)	3.4 µM (≈ 1.42 µg/mL)	2.7 µM (≈ 1.13 µg/mL)			
CC(=C\Cc1ccccc1)/C=C(\C)C[C@@H](C)C[C@@]1(C)C[C@@](C)(CC(=O)O)OO1	> 100 µM	> 100 µM			Stable	Unstable	Unstable
CCCCCC[C@]1(CC)C[C@H](CC)[C@H](CC(=O)OC)OO1	> 100 µM	> 100 µM					
CCCCC[C@]1(CC)C[C@H](CC)[C@H](CC(=O)OC)OO1	> 100 µM	> 100 µM					
